Bioassay records from PubChem BioAssay.
Most compounds without a hit are left out; they make up all but 2.7% or so of the library.
OX1R antag-1 = blocks the human orexin 1 receptor. 330,000 tested, 0.43% active. AID 434989. inhibition, % at 5 µM. O43613. CHO/OX1R cells, Fluo-8 calcium fluorescence, orexin A;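 active means inhibition above its plate's threshold, mean inhibition of all tested compounds on the plate plus 3 SD, cut at about 37% in these data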;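 further: 0% = orexin A challenge wells and 100% = SB-334867-A antagonist wells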
OX1R antag-2 = OX1R (human) antagonism; O43613; OX1R-expressing cells, FRET antagonist read-out; inhibition, % at 6.6 µM; 330,000 tested, 1.8% active; AID 485270; in the data active means inhibition mostly above about 38%, no sharp cut-off; inactive means mostly below about 40%;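 further: 0% = agonist challenge alone and 100% = reference antagonist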
OXTR potentiate = potentiates the human oxytocin receptor response | 320,000 tested, 0.061% active | CHO-OTR cells, Fluo-8 calcium fluorescence, potentiator mode; 0% = oxytocin EC15, 100% = EC100 | activation, % at 3 µM | AID 2445 | P30559;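 active means activation above that plate's cutoff, the mean activation of tested compounds plus 3 SD, cut at about 6.6% in these data, passing the limit was not always enough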;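 further: 100% uses oxytocin at 75 nM as the full agonist control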
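System: human OTR in CHO cells / Also added: sub-maximal oxytocin, roughly EC15 / Control set: EC15 oxytocin low, 75 nM oxytocin high / Schedule: 6 min compound pre-incubation at room temperature, 100 s kinetic read / Compound: single-point 3.0 µM / Replication: singlicate / Technique: Fluo-8 calcium dye fluorescence / Read-out basis: % activation of max/min ratio relative to oxytocin controls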
V1aR counter = counter-screen for oxytocin receptor agonists: human V1a receptor agonists; P37288; CHO-V1R cells, Fluo-8 calcium fluorescence, agonist mode; 0% DMSO, 100% 3 nM vasopressin; activation, % at 3 µM; 320,000 tested, 0.25% active;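 active means activation above the mean activation of all tested compounds plus 3 SD, per screening run, cut at about 20% in these data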;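 further: signal is peak over basal fluorescence ratio across a 100 second FLIPR read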
Target sequence (P37288 whole entry, looked up): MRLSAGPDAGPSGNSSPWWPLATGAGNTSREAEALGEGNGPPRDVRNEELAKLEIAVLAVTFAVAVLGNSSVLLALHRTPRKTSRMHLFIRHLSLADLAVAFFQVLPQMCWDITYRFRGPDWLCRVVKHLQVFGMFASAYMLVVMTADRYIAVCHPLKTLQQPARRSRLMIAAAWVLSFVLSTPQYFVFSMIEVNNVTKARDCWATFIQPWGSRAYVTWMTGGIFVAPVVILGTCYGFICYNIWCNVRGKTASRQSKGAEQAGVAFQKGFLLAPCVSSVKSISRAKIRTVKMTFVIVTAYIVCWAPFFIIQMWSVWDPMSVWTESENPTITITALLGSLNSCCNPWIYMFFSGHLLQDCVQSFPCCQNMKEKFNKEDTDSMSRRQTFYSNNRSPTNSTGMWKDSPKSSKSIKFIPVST
CHO parental Ca = counter-screen for OX1R antagonists: effect in parental CHO cells | 330,000 tested, 0.63% active | parental CHO-K1, ATP-induced calcium, Fluo-8 fluorescence | inhibition, % at 5.6 µM;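 active means inhibition above that plate's mean sample inhibition plus 3 SD, cut at about 26% in these data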;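 further: 0% = ATP-challenged DMSO wells and 100% = DMSO wells without ATP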
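test system = CHO parental line | reagent = ATP stimulus | measured by = intracellular calcium via Fluo-8 no-wash fluorescent dye | control set = ATP and no-ATP DMSO wells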
OXTR ag = activates the human oxytocin receptor; P30559; CHO-OTR cells, Fluo-8 calcium fluorescence; normalized: DMSO 0%, oxytocin 100%; activation, % at 3 µM; 320,000 tested, 0.32% active;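 active means activation above the mean of all tested compounds plus 3 SD, cutoff set per screening run, cut at about 20% in these data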;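 further: peak over basal fluorescence ratio from a 100 s FLIPR kinetic read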
* hit, by the source's call.

What do the screens show for `CS(=O)(=O)c1ccc(NC(=O)C2CC(=O)N(c3ccc4c(c3)OCCO4)C2)cc1` (stereo unspecified)?
OX1R antag-1: -9.6; OX1R antag-2: 29.2; OXTR potentiate: -0.9; V1aR counter: -0.1; CHO parental Ca: 5.1; OXTR ag: 0.5

What do the screens show for `O=C(COc1ccccc1-c1ccccc1)Nc1ccc(S(=O)(=O)NCc2ccco2)cc1`?
OX1R antag-1: 19.5; OX1R antag-2: 47.5*; OXTR potentiate: -7.8; V1aR counter: 0.5; CHO parental Ca: -2.7; OXTR ag: -0.1

Results for O=C(Nc1ccc(Cl)c(Cl)c1)Nc1ccc(Br)cc1F ?
OX1R antag-1: 31.8; OX1R antag-2: 49.8; OXTR potentiate: -17.5; V1aR counter: 10.8; CHO parental Ca: 35.5*; OXTR ag: 7.7

What do the screens show for `Cc1c(NC(=O)CCCN2C(=O)c3cccc4cccc(c34)C2=O)c(=O)n(-c2ccccc2)n1C`?
OX1R antag-1: -13.2; OX1R antag-2: 42.4*; OXTR potentiate: -9.6; V1aR counter: -1.3; CHO parental Ca: -5.0; OXTR ag: -2.8

What do the screens show for `Cc1cc(OCC(=O)NCC2CCC(C(=O)O)CC2)c2c(C)c(Cc3ccccc3)c(=O)oc2c1` (stereo unspecified)?
OX1R antag-1: -17.4; OX1R antag-2: 8.8; OXTR potentiate: 5.0; V1aR counter: 0.5; CHO parental Ca: -12.8; OXTR ag: -0.2

Results for c1ccc2c(c1)OCC(CNCC1COc3ccccc3O1)O2 (stereo unspecified) ?
OX1R antag-1: -25.4; OX1R antag-2: 9.4; OXTR potentiate: 0.3; V1aR counter: 0.3; CHO parental Ca: -14.9; OXTR ag: 0.3

How did COc1cc(/C=C/c2ccc3cccc(O)c3n2)c(Br)cc1O do in these assays?
OX1R antag-1: 19.1; OX1R antag-2: 6.8; OXTR potentiate: -18.8; V1aR counter: 5.9; CHO parental Ca: 44.9*; OXTR ag: 8.7

Results for O=C(C1CC(c2ccccc2O)=NO1)N1CCCCC1 (stereo unspecified) ?
OX1R antag-1: -5.2; OX1R antag-2: 6.8; OXTR potentiate: -3.8; V1aR counter: 2.5; CHO parental Ca: -11.8; OXTR ag: 3.9

How did CN1Cc2sc(NC(=S)NC(=O)c3ccccc3)c(C#N)c2CC1(C)C do in these assays?
OX1R antag-1: 40.3*; OX1R antag-2: 25.2; OXTR potentiate: -9.7; V1aR counter: 34.0*; CHO parental Ca: 34.0*; OXTR ag: 32.3*

How did N=C1S/C(=C\c2ccc(-c3cccc(Cl)c3)o2)C(=O)N1c1nccs1 do in these assays?
OX1R antag-1: 17.5; OX1R antag-2: 2.5; OXTR potentiate: -7.7; V1aR counter: 0.2; CHO parental Ca: 17.7; OXTR ag: 0.9

How did CC1CCN(C(=O)CSc2nnc3ccc(-c4cccnc4)nn23)CC1 do in these assays?
OX1R antag-1: -24.4; OX1R antag-2: 34.8*; OXTR potentiate: -13.7; V1aR counter: -0.6; CHO parental Ca: -10.2; OXTR ag: -1.9

How did Cc1ccc(Sc2ccc([N+](=O)[O-])cc2[N+](=O)[O-])nc1 do in these assays?
OX1R antag-1: -34.3; OX1R antag-2: 47.4; OXTR potentiate: -2.0; V1aR counter: -0.2; CHO parental Ca: -19.5; OXTR ag: -2.1

How did CCc1ccc(/C(C)=N/NC(=O)c2ccc(-n3cnnn3)cc2)cc1 do in these assays?
OX1R antag-1: -2.4; OX1R antag-2: 3.1; OXTR potentiate: -3.4; V1aR counter: 1.6; CHO parental Ca: -3.7; OXTR ag: -0.3

Results for CC(Sc1nc(N)cc(=O)[nH]1)C(=O)Nc1sc2c(c1C#N)CCCC2 (stereo unspecified) ?
OX1R antag-1: 30.9; OX1R antag-2: 11.1; OXTR potentiate: -10.4; V1aR counter: 3.7; CHO parental Ca: 34.3*; OXTR ag: 2.1

What do the screens show for `O=C(Nc1cccc2cccnc12)c1ccccc1Br`?
OX1R antag-1: -18.6; OX1R antag-2: 8.5; OXTR potentiate: 1.7; V1aR counter: -0.6; CHO parental Ca: -15.1; OXTR ag: -3.2
